The RNAGym collection of RNA variant scans (doi:10.1126/science.aae0568)
Fewer inactive variants are shown than the library holds.

B1: tRNA (parent)
chain: GUUCCGUUGGCGUAAUGGUAACGCGUCUCCCUCCUAAGGAGAAGACUGCGGGUUCGAGUCCCGUACGGAACG

Variants of: B1
Experiment: yeast fitness relative to wild type (ratio to wild type); higher = fitter; tRNA-Arg(CCU), competitive growth, 37 C, YPD
In short: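 The tRNA-Arg(CCU) gene variants were made by chemical synthesis with a 3% per-site mutation rate at 69 sites and inserted at the native genomic locus of Saccharomyces cerevisiae. After pooling, the strains were competed in YPD at 37°C for 24 hours in six parallel replicates. Gene amplicons from the start population and each end population were read by 100-nucleotide paired-end sequencing, and Darwinian fitness relative to wild type was taken from genotype frequency changes. Genotypes needed ≥ 100 starting reads, and estimates < 0.5 were set to 0.5.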

| Variant | yeast fitness |
| --- | --- |
| GUUCCGUUGGCGUAAUGGUAACGCGUCUCUUUCAUAAGGAGAAGACUGCGGGUUCGAGUCCCGUACGGACCG [C30U C31U C34A A70C] | ≤ 0.5 |
| GUUCCGUUGGCGUAAUGGUAACGCGUCUCUCUCCUAAGGAGAAGACUGUGGGUUCGAGUCCCGUACGGACCG [C30U C49U A70C] | 0.543 |
| GUUCCGUUGGCGUAAUGGUAACGCGUCUCUCUUCUAAGGAGAAGACUGCGGGUUCGGGUACCGUACGGAACG [C30U C33U A57G C60A] | ≤ 0.5 |
| GUUCCGUUGGCGUAAUGGUAACGCGUCUCUCUCCUAAGGAGAAGAAUGCGGGUUCGAGUCCUGUACGGAACG [C30U C46A C62U] | 0.852 |
| GUUCCGUUGGCGUAAUGGUAACGCGUCUCUCUCCUAAGGAGAAGACUGCGGGUUCGAGUCUCCUACGGAACG [C30U C61U G63C] | ≤ 0.5 |
| GUUCCGUUGGCGUAAUGGUAACGCGUCUCUCUCCUAAGGAGAAGACUGCGGGUUUGAGUCCCGUAUGGAACG [C30U C55U C66U] | 0.531 |
| GUUCCGUUGGCGUAAUGGUAACGCGUCUCUCUCCUAAGGAGAAGACUGCGGGUUCGAGUCGCGUACGGACCG [C30U C61G A70C] | ≤ 0.5 |
| GUUCCGUUGGCGUAAUGGUAACGCGUCUCUGUCCUAAGGAGAAGACUGCGGGCUCGAGUCCCGUACGGAACG [C30U C31G U53C] | ≤ 0.5 |
| GUUCCGUUGGCGUAAUGGUAACGCGUCUCUUUCCUAAGGAGAAGACUGCGGGUUCGAGUCCCGUACGGAACG [C30U C31U] | 1.02 |
| GUUCCGUUGGCGUAAUGGUAACGCGUCUCUCUCCUAAGGAGAAGACUGCGGGUUCGCGUCCCGUACGGAACG [C30U A57C] | 0.586 |
| GUUCCGUUGGCGUAAUGGUAACGCGUCUCUGUCCUCAGGAGAAGACUGCGGGUACGAGUCCCGUACGGAACG [C30U C31G A36C U54A] | 0.674 |
| GUUCCGUUGGCGUAAUGGUAACGCGUCUCUCUCCUAAGGAGAAGACUGCGGGUUCGAGUCCUGUACGCAACG [C30U C62U G68C] | 0.598 |
| GUUCCGUUGGCGUAAUGGUAACGCGUCUCUCUCCUAAGGAGAAGACUGCGGGUUCGGGUGCCGUACGGAACG [C30U A57G C60G] | ≤ 0.5 |
| GUUCCGUUGGCGUAAUGGUAACGCGUCUCUCUACUAAGGAGAAGACUGCGGGUUCGAGUCCCCCACGGAACG [C30U C33A G63C U64C] | ≤ 0.5 |
| GUUCCGUUGGCGUAAUGGUAACGCGUCUCUCUCUUAAGGAGAAGACUGCGGGUUCGAGUCCCGUACGGAACG [C30U C34U] | 0.715 |
| GUUCCGUUGGCGUAAUGGUAACGCGUCUCUCUCAUAAGGAGAAGACUGCGGGUUCGAGUCCCGUACGGAACG [C30U C34A] | 0.806 |
| GUUCCGUUGGCGUAAUGGUAACGCGUCUCUCUCCUAAGGAGAAGAAUGCGGGUACGGGUCCCGUACGGAACG [C30U C46A U54A A57G] | 0.52 |
| GUUCCGUUGGCGUAAUGGUAACGCGUCUCUUUCCUAAGGAGAAGACUGCGGGUUCGAGUGCCGUACGGAACG [C30U C31U C60G] | ≤ 0.5 |
| GUUCCGUUGGCGUAAUGGUAACGCGUCUCUCUCCUAAGGAGAAGAAUGCGGGUUCGAGUCCCAUACGGAACG [C30U C46A G63A] | 0.825 |

| Variant | yeast fitness |
| --- | --- |
| GUUCCGUUGGCGUAAUGGUAACGCGUCUCUCUCCUAAGGAGAAGACUGCGGGUUCGGGUCCCGUUCGGAACG [C30U A57G A65U] | 0.667 |
| GUUCCGUUGGCGUAAUGGUAACGCGUCUCUAUCCUAAGGUGAAGACUGAGGGUUCGAGUCCCGUACGGAACG [C30U C31A A40U C49A] | 0.682 |
| GUUCCGUUGGCGUAAUGGUAACGCGUCUCUCUCCUAAGGAGAAGACUGCGGGUUUGAGUCCCGUACGGAACG [C30U C55U] | 0.687 |
| GUUCCGUUGGCGUAAUGGUAACGCGUCUCUCUCCUAAGGAGAAGACUGCGGGUUGGAGUCCCGUACGGAACG [C30U C55G] | 0.553 |
| GUUCCGUUGGCGUAAUGGUAACGCGUCUCUCUCUUAAGGAGAACACUGCGGGUUCGAGUCCCGUACGGAACG [C30U C34U G44C] | ≤ 0.5 |
| GUUCCGUUGGCGUAAUGGUAACGCGUCUCUCUUCUAAGGAGAGGACUGCGGGUUCGAGUCCCGUACGGAACG [C30U C33U A43G] | 0.569 |
| GUUCCGUUGGCGUAAUGGUAACGCGUCUCUCUACUAAGGAGAAGACUGCCGGUUGGAGUCCCGUACGGAACG [C30U C33A G50C C55G] | ≤ 0.5 |
| GUUCCGUUGGCGUAAUGGUAACGCGUCUCUCUCCUAAGGAGAAGAAUGCGGGUUCGAGUCCCGUACGCAACG [C30U C46A G68C] | 0.704 |
| GUUCCGUUGGCGUAAUGGUAACGCGUCUCUCUCCUAAGGAGAAGACUGGGGGUACGAGUCCCGUACGGAACG [C30U C49G U54A] | ≤ 0.5 |
| GUUCCGUUGGCGUAAUGGUAACGCGUCUCUCUCCUAAGGAGAAGACUGCGGGUUCGAGUGCCGUACAGAACG [C30U C60G G67A] | ≤ 0.5 |
| GUUCCGUUGGCGUAAUGGUAACGCGUCUCUCUCCUAAGGAGAAGACUGCGGGUUGGAGUCCCGUACGGCACG [C30U C55G A69C] | ≤ 0.5 |
| GUUCCGUUGGCGUAAUGGUAACGCGUCUCUCUCCUAAAGAGAAGACUGCGGAUUCGAGUCCCGUACGGAACG [C30U G38A G52A] | 0.621 |
| GUUCCGUUGGCGUAAUGGUAACGCGUCUCUCUCCUAAGGAGAAGACUGUGGGUUCGAGUCCCGUACGGAACG [C30U C49U] | 0.862 |
| GUUCCGUUGGCGUAAUGGUAACGCGUCUCUCUCCUAAGGAGAAGAUUGCGGGUUCGAGUACCGUACGGAACG [C30U C46U C60A] | ≤ 0.5 |
| GUUCCGUUGGCGUAAUGGUAACGCGUCUCUUUCCUAAGGAGAAGCCUGUGGGGUCGAGUCCCGUACGGAACG [C30U C31U A45C C49U U53G] | ≤ 0.5 |
| GUUCCGUUGGCGUAAUGGUAACGCGUCUCUAUCCUAAGGAAAAGACUGCGGGUUCGAGUCCCGUACGGAACG [C30U C31A G41A] | ≤ 0.5 |
| GUUCCGUUGGCGUAAUGGUAACGCGUCUCUCUCCUAAAGAGAAGACUGCGGGUUCGAGUGCCGUACGGAACG [C30U G38A C60G] | 0.537 |
| GUUCCGUUGGCGUAAUGGUAACGCGUCUCUCUCCUAAAGAGAAGACUGCGGGUUCGAGUCUCGUACGGAACG [C30U G38A C61U] | 0.692 |
| GUUCCGUUGGCGUAAUGGUAACGCGUCUCUCUCCUAAGGAGAAGGCUGCGGGUUCGAAUCCCGUACGGAACG [C30U A45G G58A] | 0.663 |
